The source of these data is article PMC4363136 (Biochemical pharmacology, 2014).

The test system of data set [1] is T24 bladder cancer cells. As to the kind of experiment: MTT cell proliferation assay, T24. Format: cell-based. The essentials: (§1)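 Cell lines were grown in medium with 10% FBS and 1% penicillin/streptomycin: PC-3 in RPMI; HeLa, MIA PaCa-2 and T24 in DMEM. Cells were seeded at 5×10^3 per well, attached overnight, then given test compound (0–500 µM, from PBS solution, diluted in medium) for 48 h. MTT was added for 4 h and formazan dissolved in DMSO. A570 was read. IC50 is the concentration giving 50% inhibition of proliferation.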

Data set [2] has as its system MAPs-rich tubulin. As to the kind of experiment: Light scattering assay of MAPs-rich tubulin polymerization. Format: biochemical, goat. The settings on record: 50 µM compound, 1 mg/ml MAPs-rich tubulin, 37°C, 400 nm.
Data set [3] deals with pure tubulin. As to the kind of experiment: Light scattering assay of pure tubulin polymerization. The class given is biochemical, goat. The settings on record: 10 µM tubulin, 1M monosodium glutamate.
In data set [4] the test system is MIA PaCa-2 cells. Description: MTT cell proliferation assay, MIA PaCa-2. The class given is cell-based. The method in brief: as §1
The subject of data set [5] is HeLa cells. As to the kind of experiment: MTT cell proliferation assay, HeLa. Format: cell-based. To be noted: 48 h. The method in brief:
as §1

Data set [6] is described as follows: Pharmacokinetics after oral administration. The class given is in vivo, CD-1 mice. To be noted: for Fold increase in F compared to Nos: oral 50 mg/kg. The method in brief:
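Male CD-1 mice (3 per group), fasted 3 h, were dosed once by oral gavage at 50 mg/kg in water. Plasma was collected by sparse retro-orbital sampling at 5 min–24 h. Samples were acetonitrile-precipitated with internal standard and assayed by LC-MS/MS (1 ng/mL–1 µg/mL). Non-compartmental analysis: linear-trapezoid AUClast, Cmax taken as observed. F is dose-normalized oral AUClast over IV (5 mg/kg) AUClast.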

The subject of data set [7] is MAPs rich tubulin. Description: GTPase activity assay. To be noted: different concentrations of compound, 10 min. Format: biochemical, goat.
A short description of data set [8]: Pharmacokinetics after intravenous administration. The class given is in vivo, CD-1 mice. The essentials:
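Male CD-1 mice, fasted 3 h, received a single IV dose of test compound at 5 mg/kg in water. Blood was sampled sparsely from the retro-orbital plexus at 5 min–24 h into K2EDTA. Plasma was protein-precipitated with acetonitrile and 7-hydroxynoscapine internal standard, then quantified by positive-mode MRM LC-MS/MS (calibration 1 ng/mL–1 µg/mL). Non-compartmental analysis: linear-trapezoid AUC, CL and Vss from IV data, C0 back-extrapolated.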

Data set [9] deals with PC-3 cells. Description: MTT cell proliferation assay, PC-3. Format: cell-based, human. The essentials: as §1
The test system of data set [10] is PC-3 cells. Description: Immunofluorescence confocal microscopy of spindle morphology. The class given is cell-based, human. The settings on record: 12h and 24h. The essentials:
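PC-3 cells were grown on glass coverslips and exposed to test compound for 12 h or 24 h. Cells were fixed in −20 °C methanol for 10 min, then blocked in 2% BSA/PBS at 37 °C for 1 h. They were stained with anti-α- and anti-γ-tubulin (1:1000, 45 min, 37 °C) and Alexa Fluor 488/555 secondaries (1:1000, 45 min, 37 °C). DNA was stained with DAPI. Slides were mounted in antifade and imaged by confocal microscopy.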

The mark [11] stands for this setting: male, CD-1, mouse, plasma, po, 50 mg/kg.
Setting [12] is: male, CD-1, mouse, plasma, iv, 5 mg/kg.
Where [13] appears, read: oral gavage 50 mg/kg, CD-1 mice, plasma.

On to `COc1ccc2c(c1OC)C(=O)O[C@@H]2[C@H]1c2c(cc3c(c2OC)OCO3)CCN1C` [Compound 1, Noscapine, reference compound], for which the IC50 in [1] (48 h) was 83 µM. The “Percent decrease in light scattering of MAP-tubulin” value (“Percent decrease” below) in data set [2] turned out to be 11 ± 4%. Also, the “% Decrease in light scattering of pure tubulin” value (from here on “% Decrease in light scattering”) in [3] (10 µM compound) is reported as 5±1.5%. Also, the “% Decrease in light scattering” value in data set [3] (25 µM compound) came out at 9±2.6%. For the same molecule, the “% Decrease in light scattering” value in data set [3] (50 µM compound) was determined as 13±2.9%. The molecule further yielded an IC50 in data set [4] (Homo sapiens, MIA PaCa-2, 48 h) of 105 µM. In data set [5] (Homo sapiens), this molecule gave an IC50 of 436 µM. In data set [6] (setting [11]), the exposure AUC(0-t) turned out to be 603 ng·h/mL, the Tmax worked out at 4.8 min and the bioavailability stood at 13%. Moreover, the highest concentration (Cmax) in data set [6] (oral gavage 50 mg/kg, CD-1 mice, plasma, listed as Nos, 50 mg/kg) was 1156 ± 19 ng/mL. The “change in GTPase activity of MAPs-rich tubulin” value in [7] is listed as “remained almost unchanged”. For the same molecule, in [8] (setting [12]), the AUC(0-t) was found to be 479 ng·h/mL, the C0 turned out to be 1210 ng/mL, the Vd was found to be 4.55 L/kg and the clearance came out at 174 mL/min/kg. In data set [8] (setting [12]), the half-life is 23.4 min. Moreover, the midpoint of inhibition in [9] (Homo sapiens, PC-3, 48 h), the IC50, lay at 100 µM.
Regarding `COc1ccc2c(c1OC)C(=O)O[C@@H]2[C@H]1c2c(c(Br)c3c(c2OC)OCO3)CCN1C` [Compound 2, (S)-3-((R)-9-bromo-4-methoxy-6-methyl-5,6,7,8-tetrahydro-[1,3]dioxolo[4,5-g]isoquinolin-5-yl)-6,7-dimethoxyisobenzofuran-1(3H)-one, reference compound], the figures for the IC50 in data set [1] (48 h) and in data set [5] (Homo sapiens) were 191 µM and 436 µM, respectively.
As to `COc1ccc2c(c1OC)C(=O)O[C@@H]2[C@H]1c2c(c(NCCC[N+](C)(C)C)c3c(c2OC)OCO3)CCN1C.[Br-]` [Compound 4a, 3-(((R)-5-((S)-4,5-dimethoxy-3-oxo-1,3-dihydroisobenzofuran-1-yl)-4-methoxy-6-methyl-5,6,7,8-tetrahydro-[1,3]dioxolo[4,5-g]isoquinolin-9-yl)amino)-N,N,N-trimethylpropan-1-aminium bromide], the “Percent decrease” value in [2] was 29 ± 5%.
With `COc1ccc2c(c1OC)C(=O)O[C@@H]2[C@H]1c2c(c(NCCCCS(=O)(=O)O)c3c(c2OC)OCO3)CCN1C` [Compound 4b, 4-(((R)-5-((S)-4,5-dimethoxy-3-oxo-1,3-dihydroisobenzofuran-1-yl)-4-methoxy-6-methyl-5,6,7,8-tetrahydro-[1,3]dioxolo[4,5-g]isoquinolin-9-yl)amino)butane-1-sulfonic acid], the “Percent decrease” value in data set [2] stood at 30 ± 9%. In data set [9] (Homo sapiens, PC-3, 48 h), 490 µM corresponded to half-maximal inhibition (IC50).
In the case of `COc1ccc2c(c1OC)C(=O)O[C@@H]2[C@H]1c2c(c(NCCCS(=O)(=O)O)c3c(c2OC)OCO3)CCN1C` [Compound 4c, 3-(((R)-5-((S)-4,5-dimethoxy-3-oxo-1,3-dihydroisobenzofuran-1-yl)-4-methoxy-6-methyl-5,6,7,8-tetrahydro-[1,3]dioxolo[4,5-g]isoquinolin-9-yl)amino)propane-1-sulfonic acid], in data set [2], the “Percent decrease” value was 27 ± 10%.
Still for that read-out and setting: as for `COc1ccc2c(c1OCCC[N+](C)(C)C)C(=O)O[C@@H]2[C@H]1c2c(cc3c(c2OC)OCO3)CCN1C.[Br-]` [Compound 6a, 3-(((S)-5-methoxy-1-((R)-4-methoxy-6-methyl-5,6,7,8-tetrahydro-[1,3]dioxolo[4,5-g]isoquinolin-5-yl)-3-oxo-1,3-dihydroisobenzofuran-4-yl)oxy)-N,N,N-trimethylpropan-1-aminium bromide], the figure is 19 ± 6%.
Turning to `COc1ccc2c(c1OCCCS(=O)(=O)O)C(=O)O[C@@H]2[C@H]1c2c(cc3c(c2OC)OCO3)CCN1C` [Compound 6c, 3-(((S)-5-methoxy-1-((R)-4-methoxy-6-methyl-5,6,7,8-tetrahydro-[1,3]dioxolo[4,5-g]isoquinolin-5-yl)-3-oxo-1,3-dihydroisobenzofuran-4-yl)oxy)propane-1-sulfonic acid], the “Percent decrease” value in data set [2] is recorded as 32 ± 14%. This molecule also displayed an IC50 in [9] (Homo sapiens, PC-3, 48 h) of 275 µM.
Turning to `COc1ccc2c(c1OCCC[N+](C)(C)C)C(=O)O[C@@H]2[C@H]1c2c(c(Br)c3c(c2OC)OCO3)CCN1C.[Br-]` [Compound 8a, 3-(((S)-1-((R)-9-bromo-4-methoxy-6-methyl-5,6,7,8-tetrahydro-[1,3]dioxolo[4,5-g]isoquin-olin-5-yl)-5-methoxy-3-oxo-1,3-dihydroisobenzofuran-4-yl)oxy)-N,N,N-trimethylpropan-1-aminium bromide], the “Percent decrease” value in [2] was 30 ± 12%.
Consider `COc1ccc2c(c1OCCCCS(=O)(=O)O)C(=O)O[C@@H]2[C@H]1c2c(c(Br)c3c(c2OC)OCO3)CCN1C` [Compound 8b, 4-(((S)-1-((R)-9-bromo-4-methoxy-6-methyl-5,6,7,8-tetrahydro-[1,3]dioxolo[4,5-g]isoquin-olin-5-yl)-5-methoxy-3-oxo-1,3-dihydroisobenzofuran-4-yl)oxy)butane-1-sulfonic acid], for which the “spindle / mitotic phenotype” value in [10] is reported as “induced a multipolar phenotype”. Besides, the IC50 was 32 µM in data set [1] (T24, 48 h, MTT); 40 µM in [4] (MIA Paca-2, 48 h, MTT); 53 µM in [5] (MTT); 29 µM in [9] (PC-3 cells, 48 h, MTT). Further, in data set [2], the “Percent decrease” value came to 68 ± 18%. In [6] (dose normalized AUClast, oral 50 mg/kg vs IV 5 mg/kg, CD-1 mice), the “Bioavailability F” value amounted to 11. In addition, the “Fold increase in F compared to Nos” value in data set [6] (CD-1 mice, 50 mg/kg) stood at 0.9 fold. For the same molecule, the time to peak (Tmax) in [6] (oral gavage 50 mg/kg, CD-1 mice) came to 4.8 min. Moreover, the AUClast is 164 ng·h/mL in [6] (setting [13]) and 145.41 ng·h/mL in data set [8] (IV 5 mg/kg, CD-1 mice, plasma). In data set [6] (setting [13]), this molecule displayed a Cmax of 14 ± 7 ng/mL. The CL in data set [8] (IV 5 mg/kg, CD-1 mice) was 512 mL/min/kg. This molecule also registered a VSS in data set [8] (IV 5 mg/kg, CD-1 mice) of 23.81 L/kg. Besides, the half-life in data set [8] (IV 5 mg/kg, CD-1 mice) amounted to 22.8 min. In addition, the C0 in data set [8] (back extrapolated concentration, IV 5 mg/kg, CD-1 mice, plasma) is 259.39 ng/mL.
In the case of `COc1ccc2c(c1OCCCS(=O)(=O)O)C(=O)O[C@@H]2[C@H]1c2c(c(Br)c3c(c2OC)OCO3)CCN1C` [Compound 8c, 3-(((S)-1-((R)-9-bromo-4-methoxy-6-methyl-5,6,7,8-tetrahydro-[1,3]dioxolo[4,5-g]isoquinolin-5-yl)-5-methoxy-3-oxo-1,3-dihydroisobenzofuran-4-yl)oxy)propane-1-sulfonic acid], the “spindle / mitotic phenotype” value in [10] is “induced a multipolar phenotype”. The molecule also registered an IC50 in data set [1] (48 h) of 4 µM. In [2], the “Percent decrease” value turned out to be 61 ± 21%. The same molecule yielded an IC50 in [4] (Homo sapiens, MIA PaCa-2, 48 h) of 18 µM. The molecule also had a half-maximal inhibitory concentration (IC50) in data set [5] (Homo sapiens) of 53 µM. Further, in data set [6] (setting [11]), the exposure AUC(0-t) stood at 240 ng·h/mL, the time of peak concentration (Tmax) came to 4.8 min and the bioavailability came out at 21%. For the same molecule, the “Fold increase in F compared to Nos” value in [6] (CD-1 mice, 50 mg/kg) worked out at 1.7 fold. In data set [8] (setting [12]), the AUC(0-t) is 133 ng·h/mL, the C0 amounted to 307 ng/mL, the Vd came to 18.4 L/kg and the clearance amounted to 584 mL/min/kg. In data set [8] (setting [12]), the half-life was 42 min. In addition, in [9] (Homo sapiens, PC-3, 48 h), the IC50 turned out to be 55 µM.
Consider `COc1cc([C@@H]2c3cc4c(cc3[C@H](O)[C@H]3COC(=O)[C@H]23)OCO4)cc(OC)c1OC` [podophyllotoxin], for which the “change in GTPase activity of MAPs-rich tubulin” value in [7] is on record as “decreased”.
